assay: Toxicity liver stage against HepG2, at 10uM; type: cell-based; set-up: test concentration 10 uM, cell line HepG2-A16-CD81EGFP; conditions: human, HepG2-A16-CD81EGFP cells; read-out: INHIBITION
Summary of the method: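 Uninfected HepG2-A16-CD81EGFP cells, 3 × 10^3 per well, 1536-well, plated on prespotted compound at 10 μM final, parasite-free screening media added to match infected plates; puromycin 10 μM positive, DMSO 0.5% negative; run in parallel with 48 h PbLuc assay at 37 °C, 5% CO2; viability by CellTiter-Glo luminescence, normalized to controls.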

SMILES	cytotoxicity at 10 µM [%]
CCOc1ccc(NC(=O)N(CCN(C)C)C(C)c2ccncc2)cc1 (configuration not stated)	5.42
COCCNC(=O)c1cnc(N(C)C)nc1C	-5.33
CCc1cc(=O)[nH]c2nnc(SCC(=O)N3CCC(C)CC3)n12	-5.43
CCCS(=O)(=O)N1CCN(CC(F)(F)F)CC1	-3.29
Cn1c(C(=O)N2CCOCC2)nc2c1CCN(c1ncccn1)C2	1.7
CN(C)C(=O)[C@@H]1C[C@@H]2CCN(C3CCOCC3)C[C@@H]2O1	-7.56
Cn1cc(CN2CCN3C[C@H](Oc4cccnc4)C[C@H]3C2)cn1	3.07
Cc1ccc(CN2C[C@@H]3COC[C@]3(COc3ccc(C#N)cn3)C2)o1	0.777
CCS(=O)(=O)N1CCC2(CC1)CN(c1cncnc1)C(=O)CO2	6.91
Cc1nc(N2CCCC2)nc2c1CCN(C(=O)N(C)C)CC2	7.05
Cc1ccc(-n2nnc(C(=O)O)c2C)c(C)c1	-0.185
CC(C)CNC(=O)c1c(-n2cnnn2)sc2c1CCC2	-4.56
CCS(=O)(=O)Nc1ccn(Cc2ccc(F)cc2Cl)n1	3.18
Cc1c(CN2Cc3nccn3CC2c2ccccc2)cnn1C (configuration not stated)	-1.13
Cn1ccc(C(=O)N2CCCC2c2cc(CO)[nH]n2)n1 (configuration not stated)	4.95
CN(Cc1ccc(F)cc1)[C@@H]1CN(S(C)(=O)=O)C[C@H]1O	-3.22
COCC(=O)NCCc1nc(N(C)C)ncc1-c1ccncc1	-3.46
CN(Cc1ccc(F)cc1)CC1(O)CCN(C(=O)c2ccccn2)C1 (configuration not stated)	-3
O=C1NCc2ccccc2CC12CCCN(Cc1ccsc1)C2 (configuration not stated)	11
Cc1cnn(CC2CCN(CC(O)COc3ccccc3)CC2)c1 (configuration not stated)	-1.62
Cc1cc(C)n(CC(C)NC(=O)C2(c3ccc(F)cc3)CC2)n1 (configuration not stated)	11.5

SMILES	cytotoxicity at 10 µM [%]
Cc1ccc(NCc2ccc(C#N)cc2)cc1-n1cnnn1	-0.657
Cc1ccc(C(=O)NS(=O)(=O)c2ccc3c(c2)OCCCO3)o1	2.91
CCN(CCCc1ccccc1C)S(C)(=O)=O	2.86
COCCN(C)CC1CCCN1S(=O)(=O)Cc1ccccc1F (configuration not stated)	6.84
Cc1cc(C)c2cc(C(=O)N3CCNC(=O)C3)[nH]c2c1	-13.1
COc1ccc(CN(C)Cc2c(C)noc2C)c(Cl)c1OC	-1.22
CCc1nc2n(n1)CC(NCc1cn(C)nc1-c1cccnc1)CC2 (configuration not stated)	-5.95
O=C(NCc1nncn1C1CC1)C1(c2ccc(F)cc2)CCCC1	-1.89
Cc1noc(C)c1CCC(=O)NC(C)c1nnc2n1CCCCC2 (configuration not stated)	-1.18
CC(C)OCCC(=O)NCCC(=O)N1CCN(c2ccccn2)CC1	2.56
O=C(CO)N1CCN(C(=O)c2coc3ccccc23)CC1	3.16
CC(C)Nc1ncccc1C(=O)NCc1ncc[nH]1	-7.9
COc1ccc(F)c(NCC(C)(C)S(C)(=O)=O)c1	-3.18
c1cnn(-c2ccc(CCNC3CCN(C4CC4)C3)cc2)c1 (configuration not stated)	2.84
O=C1C(NCc2ccccc2O)CCN1Cc1ccccc1 (configuration not stated)	-9.11
CNS(=O)(=O)CC(=O)NC(C)Cc1ccc(-c2ccccc2)cc1 (configuration not stated)	7.69
Cc1cnn(C2CN(Cc3noc(C4CC4)n3)C2)c1	4.34
CC(C#N)CSc1ccccc1NCC(=O)NCc1ccccc1 (configuration not stated)	-7.89
O=C(C1CC1)N1CCC2(CC1)OCCO2	1.75
Cc1ccc2c(c1)[C@@H](CC(=O)N(C)C)CCO2	-3.78
CC[C@H](C)[C@H](N)C(=O)N1CC(=O)c2sc(Nc3ccc(F)cc3)nc2C1	-1.44

SMILES	cytotoxicity at 10 µM [%]
CCOC(=O)c1n[nH]cc1CN1CCCC(N(C)Cc2ccccc2)C1 (configuration not stated)	-1.44
FC(F)(F)c1ccnc(N2CCC(c3nccn3CC3CC3)CC2)n1	3.03
CN(C)CCNCC1(O)CCCN(Cc2cccc(F)c2F)C1=O (configuration not stated)	-8.71
COCc1ccc(C(=O)N2CCCN(Cc3ccc(F)cc3)CC2)s1	-1.78
CC(=O)N1CCCn2nc(CNC(=O)N3CCCCC3)cc2C1	-3.91
Cc1cc(C)n(CC2(CNC(=O)C(c3ccccc3F)N(C)C)CC2)n1 (configuration not stated)	1.64
Cc1cccc2[nH]c(C3CCCN(Cc4ccc(CO)o4)C3)nc12 (configuration not stated)	9.83
CCC(CO)N(Cc1cccs1)C(=O)CNS(=O)(=O)c1cccs1 (configuration not stated)	4.98
COCC1CCN(C(=O)c2cn(Cc3ccccc3F)nn2)CC1	1.89
Fc1ccccc1C1(CNC2CCOC3(CCOCC3)C2)CCCC1 (configuration not stated)	-1.53
CC(C)[C@@H]1CN(Cc2cnc(C3CCCCC3)nc2)C[C@H]1N(C)C	-3.18
CCO[C@H]1C[C@@H](O)C12CCN(C(=O)CCN1CCCC1=O)CC2	2.12
CC(C)[C@@H]1CN(Cc2ccccc2C#N)C[C@H]1C(=O)O	6.3
Cc1cc(=O)[nH]c(NCCNC(=O)CN2CCCCCC2)n1	3.28
O=C1CNCC(C(=O)N2CC(Oc3ccccc3Cl)C2)N1 (configuration not stated)	10.9
O=C1N(Cc2cccc(F)c2F)CCCC1(O)CNCc1ccccn1 (configuration not stated)	-9.28
Cc1cc(C(=O)N2C[C@@H](C(=O)O)[C@H](c3ccccc3C)C2)c(C)o1	16.8
O=C(O)c1coc(COc2cccc(F)c2)n1	0.523
O=C1CCC(=O)N1c1nn(Cc2cccc(F)c2)cc1Cl	-6.61
COc1ccccc1CNc1cnn(CC(F)F)c1	-5.41
COc1ccc(CN(Cc2nc(C)no2)C2CCCCC2)cc1OC	-0.0185

SMILES	cytotoxicity at 10 µM [%]
NC(=O)c1cc(C2CCCN(CCCOc3ccc(F)cc3)C2)n[nH]1 (configuration not stated)	-16.4
CC(C)(C)c1cnc(CN2CCCCC2Cn2cccn2)o1 (configuration not stated)	-7.85
COc1ccc(OC)c(C(=O)N2CCCCC2Cn2cccn2)c1 (configuration not stated)	-0.677
Cc1noc(C)c1CN(C)CC(=O)N1CCc2sccc2C1	-19.4
CCCS(=O)(=O)NC(C)C(=O)NCc1ccnc(N2CCCC2)c1 (configuration not stated)	-13.6
COc1ncccc1NC(=O)NC(C)c1nncn1C (configuration not stated)	-18.8
NC(=O)CN1CCCN(C(=O)Cc2ccc(F)c(Br)c2)CC1	0.361
CCc1nccn1C1CCCN(C(=O)Cc2ccc(OC)c(F)c2)C1 (configuration not stated)	-3.59
Cc1ccc(-c2nnc(CNCCn3cc(C)cn3)o2)cc1	-12.1
CC(=O)Nc1nc(CN2CCOC(Cn3cc(C)cn3)C2)cs1 (configuration not stated)	11.3
Cn1cnnc1C1CCCN(C(=O)Cc2ccc3c(c2)OCCO3)C1 (configuration not stated)	0.626
O=C(c1cccc2c1OCO2)N1CCCC1Cn1cccn1 (configuration not stated)	3.46
Cc1nc(CN2CCOCC3(CCN(c4cccnc4)CC3)C2)cs1	-12.2
COCC1c2c(cnn2CC2CCOCC2)CCN1Cc1ccoc1 (configuration not stated)	-20
CC1=N[C@@]2(CC[C@@H]3CNC[C@@H]32)C(=O)N1CC(C)C	2.98
CC(=O)N1CCN(Cc2ccccn2)CC2(CC(=O)N(C)C2)C1 (configuration not stated)	1.23
O=C(Cc1ccccn1)N1CCC2(CC1)CC(Oc1ccccn1)CO2 (configuration not stated)	-0.0273
CN(C)S(=O)(=O)N1C[C@H](Oc2cccnc2)[C@H]2OCCC[C@H]21	14.8
O=C(c1ccncc1F)N1CC[C@@H]2OC(COCC3CC3)CC[C@@H]21 (some centres not stated)	-4.03

Reference: ChEMBL document CHEMBL4513216, “Probing the Open Global Health Chemical Diversity Library for Multistage-Active Starting Points for Next-Generation Antimalarials” (ACS Infect Dis, 2020)
